{
  "source": "ChEMBL document CHEMBL4350999",
  "about": "“Enhanced tumor retention of NTSR1-targeted agents by employing a hydrophilic cysteine cathepsin inhibitor” (Eur J Med Chem, 2019)",
  "key": {"[1]": {"target": "T1, Procathepsin L (Homo sapiens, UniProt P07711)", "assay": "Binding affinity to human liver cathepsin L assessed as protein-conjugate adduct formation at 0.74 MBq incubated for 30 mins in presence of E-64 using 177Lu labelled compound by SDS-PAGE analysis", "settings": "0.74 M", "outline": "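Purified human liver CatB or CatL (3 nM) in 50 mM sodium acetate/1 mM EDTA pH 5.0 incubated 30 min with 177Lu conjugate (500,000 cpm) in Tris/MgCl2/DTT buffer pH 5.5, alone or with E-64 (10 μM) or N1 (20 μM). Mixtures heated 85 °C 2 min, run on 16% tris-glycine gel at 110 V for 90 min, and read by phosphor autoradiography.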"}, "[2]": {"assay": "Drug uptake in brain of SCID mouse xenografted with human HT-29 cells using 177Lu labelled compound at 0.37 MBq/mouse, iv co-treated with D-lysine at 40 mg/kg measured at 24 hrs by gamma counter analysis", "assay_type": "ADME, organism-based", "settings": "in vivo", "outline": "(§1)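 Female SCID mice bore s.c. HT-29 xenografts (5 × 10^6 cells in Matrigel, about 80 mm3). D-lysine 40 mg/kg was co-injected i.v. with 10 μCi (0.37 MBq) of purified 177Lu-conjugate. Tissues were harvested at 24 h, weighed and gamma-counted, reported as %ID/g; mean ± SD, n = 5.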"}, "[3]": {"assay": "Drug distribution in human HT-29 cells assessed as adduct signals at 24 hrs relative to baseline", "assay_type": "ADME, cell-based", "settings": "ht-29, 24 h", "outline": "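HT-29 cells preloaded 4 h with 177Lu conjugate (0.74 MBq), washed and chased in fresh medium. Lysates taken at 0 and 24 h and run on SDS-PAGE autoradiography; adduct band radioactivity at 24 h expressed relative to the 0 h intensity.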"}, "[4]": {"assay": "Ratio of drug uptake in SCID mouse xenograted with human HT-29 cells assessed as tumour retention to drug uptake in large intestine of SCID mouse xenografted with human HT-29 cells cotreated with D-lysine at 40 mg/kg measured after 24 hrs using 177Lu labelled compound", "assay_type": "ADME, organism-based, Tumor/Large intestine", "settings": "in vivo", "outline": "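Female SCID mice (5 weeks old) carried subcutaneous flank HT-29 xenografts (5 × 10^6 cells in Matrigel), used at about 80 mm3. They received 10 μCi (0.37 MBq) of purified 177Lu-labelled conjugate i.v. by tail vein, with D-lysine 40 mg/kg co-injected. At 24 h p.i., tissues were excised, weighed and gamma-counted, and %ID/g and tumour-to-tissue ratios were calculated (n = 5).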"}, "[5]": {"assay": "Drug uptake in muscle of SCID mouse xenografted with human HT-29 cells using 177Lu labelled compound at 0.37 MBq/mouse, iv co-treated with D-lysine at 40 mg/kg measured at 24 hrs by gamma counter analysis", "assay_type": "ADME, organism-based, Muscle tissue", "settings": "in vivo", "outline": "as §1"}, "[6]": {"assay": "Drug retention in human HT-29 cells assessed as increase in mean fluorescence intensity at 5 uM incubated for 2 hrs and measured at 24 hrs using natEu labelled compound by lysotracker green staining based confocal microscopic analysis", "assay_type": "ADME, cell-based", "settings": "ht-29, 2 h", "outline": "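HT-29 cells (1.25 × 10^5/well) loaded with natEu conjugate (5 μM), washed, then chased in fresh medium up to 24 h. Lysotracker Green (100 nM) applied 2 h before each read; cells fixed and imaged confocally at 405/488 nm. Per-cell mean fluorescence and Lysotracker co-localization quantified.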"}, "[7]": {"assay": "Ratio of drug uptake in SCID mouse xenograted with human HT-29 cells assessed as tumour retention to drug uptake in small intestine of SCID mouse xenografted with human HT-29 cells cotreated with D-lysine at 40 mg/kg measured after 24 hrs using 177Lu labelled compound", "assay_type": "ADME, organism-based, Tumor/Small intestine", "settings": "in vivo"}, "[8]": {"target": "T1, Procathepsin L", "assay": "Binding affinity to cathepsin L in human HT-29 cells assessed as intracellular adduct formation at 0.74 MBq incubated for 4 hrs and measured after 24 hrs in presence of DOTA-beta-ala-[N-alpha-Me8, Dmt11, Tle12] NT6-13 using 177Lu labelled compound by SDS-PAGE analysis", "assay_type": "cell-based", "parameters": "dose or concentration left out as unconfirmed", "outline": "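HT-29 cells (1 × 10^6/well) incubated 4 h at 37 °C with 177Lu conjugate (20 μCi, 0.74 MBq) in 1 mL medium, with or without E-64 (10 μM) or NTSR1 peptide N1 (20 μM). Cells washed and refed; at set times cells pooled, RIPA-lysed with protease inhibitor. Lysates heated 85 °C 2 min, run on 16% tris-glycine SDS-PAGE, and phosphor autoradiography taken after 72 h exposure.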"}, "[9]": {"assay": "Drug uptake in liver of SCID mouse xenografted with human HT-29 cells using 177Lu labelled compound at 0.37 MBq/mouse, iv co-treated with D-lysine at 40 mg/kg measured at 24 hrs by gamma counter analysis", "assay_type": "ADME, organism-based", "settings": "in vivo", "outline": "as §1"}, "[10]": {"assay": "Drug uptake in pancreas of SCID mouse xenografted with human HT-29 cells pretreated for 1 hr with colchicine at 1 mg/kg, ip followed by 177Lu labelled compound at 0.37 MBq/mouse, iv measured at 24 hrs by gamma counter analysis", "assay_type": "ADME, organism-based", "settings": "in vivo", "outline": "(§2)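 HT-29 flank xenografts in female SCID mice (5 × 10^6 cells in Matrigel, about 80 mm3). Colchicine 1 mg/kg was given i.p. before a tail-vein injection of 10 μCi (0.37 MBq) of purified 177Lu-conjugate. Tissues were taken at 24 h, weighed and gamma-counted as %ID/g; mean ± SD, n = 5.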"}, "[11]": {"assay": "Drug uptake in SCID mouse xenografted with human HT-29 cells assessed as tumour retention pretreated for 1 hr with colchicine at 1 mg/kg, ip followed by 177Lu labelled compound at 0.37 MBq/mouse, iv measured at 24 hrs by gamma counter analysis", "assay_type": "ADME, organism-based", "settings": "in vivo", "outline": "(§3)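 Female SCID mice bearing s.c. flank HT-29 xenografts (5 × 10^6 cells in Matrigel, ~80 mm3). Given 10 μCi (0.37 MBq) 177Lu conjugate i.v. by tail vein; groups sacrificed at 4, 24, 72 h. Tissues weighed and gamma-counted as %ID/g, excretion as %ID; n = 5, mean ± SD. Blocking arms: colchicine 1 mg/kg i.p. beforehand, or D-lysine 40 mg/kg co-injected.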"}, "[12]": {"assay": "Drug uptake in blood of SCID mouse xenografted with human HT-29 cells pretreated for 1 hr with colchicine at 1 mg/kg, ip followed by 177Lu labelled compound at 0.37 MBq/mouse, iv measured at 24 hrs by gamma counter analysis", "assay_type": "ADME, organism-based", "settings": "in vivo", "outline": "as §3"}, "[13]": {"assay": "Drug uptake in heart of SCID mouse xenografted with human HT-29 cells pretreated for 1 hr with colchicine at 1 mg/kg, ip followed by 177Lu labelled compound at 0.37 MBq/mouse, iv measured at 24 hrs by gamma counter analysis", "assay_type": "ADME, organism-based", "settings": "in vivo", "outline": "as §2"}, "[14]": {"assay": "Drug uptake in small intestine of SCID mouse xenografted with human HT-29 cells pretreated for 1 hr with colchicine at 1 mg/kg, ip followed by 177Lu labelled compound at 0.37 MBq/mouse, iv measured at 24 hrs by gamma counter analysis", "assay_type": "ADME, organism-based", "settings": "in vivo", "outline": "as §2"}, "[15]": {"target": "T1, Procathepsin L", "assay": "Inhibition of human liver cathepsin L assessed as inhibition constant using Z-Phe-Arg-AMC as substrate measured every 5 mins for 1 hr by fluorescence assay", "outline": "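Human liver cathepsin L in acetate buffer pH 5.5 (340 mM sodium acetate, 60 mM acetic acid, 1 mM EDTA, 3 mM DTT). Biological triplicate.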"}, "[16]": {"target": "T1, Procathepsin L", "assay": "Inhibition of human liver cathepsin L assessed as pseudo Michaelis-Menten constant at 10 nM using varying levels of Z-Phe-Arg-AMC as substrate measured every 5 mins for 1 hr by fluorescence assay"}},
  "note": "The source made the active and inactive calls. The rule behind the calls is not given here.",
  "data": [
    {"smiles": "Cc1cc(O)cc(C)c1C[C@H](NC(=O)[C@@H]1CCCN1C(=O)[C@H](CCCNC(=N)N)NC(=O)[C@H](CCCNC(=N)N)N(C)C(=O)[C@@H]1CCCN1C(=O)[C@H](CCCCN)NC(=O)[C@@H](CO)NC(=O)[C@@H](CO)NC(=O)[C@@H](CO)NC(=O)[C@H](Cc1cn(CCNC(=O)[C@H](CCCNC(=N)N)NC(=O)[C@H](CC(C)C)NC(=O)C2OC2C(=O)O)nn1)NC(=O)CN1CCN(CC(=O)O)CCN(CC(=O)O)CCN(CC(=O)O)CC1)C(=O)N[C@H](C(=O)N[C@@H](CC(C)C)C(=O)O)C(C)(C)C", "note": "(stereo partly specified)", "values": [
      {"measurement": "Activity", "setting": "[1]", "result": "inactive"},
      {"measurement": "Drug uptake", "setting": "[2]", "result": 0.02, "unit": "% ID/g"},
      {"measurement": "Drug uptake", "setting": "[3]", "result": 55, "unit": "%"},
      {"measurement": "Ratio", "setting": "[4]", "result": 8},
      {"measurement": "Drug uptake", "setting": "[5]", "result": 0.07, "unit": "% ID/g"},
      {"measurement": "Drug uptake", "setting": "[6]", "result": "Active"},
      {"measurement": "Ratio", "setting": "[7]", "result": 4},
      {"measurement": "Activity", "setting": "[8]", "result": "inactive"},
      {"measurement": "Drug uptake", "setting": "[9]", "result": 0.65, "unit": "% ID/g"},
      {"measurement": "Drug uptake", "setting": "[10]", "result": 0.7, "unit": "% ID/g"},
      {"measurement": "Drug uptake", "setting": "[11]", "result": 1.7, "unit": "% ID/g"},
      {"measurement": "Drug uptake", "setting": "[12]", "result": 0.06, "unit": "% ID/g"},
      {"measurement": "Drug uptake", "setting": "[13]", "result": 0.2, "unit": "% ID/g"},
      {"measurement": "Drug uptake", "setting": "[14]", "result": 2.2, "unit": "% ID/g"},
      {"measurement": "Ki", "setting": "[15]", "result": 76, "unit": "nM"}
    ]},
    {"smiles": "Cc1cc(O)cc(C)c1C[C@H](NC(=O)[C@@H]1CCCN1C(=O)[C@H](CCCNC(=N)N)NC(=O)[C@H](CCCNC(=N)N)N(C)C(=O)[C@@H]1CCCN1C(=O)[C@H](CCCCN)NC(=O)[C@@H](CO)NC(=O)[C@@H](CO)NC(=O)[C@@H](CO)NC(=O)[C@H](Cc1cn(CCNC(=O)[C@H](CCCNC(=N)N)NC(=O)[C@H](CC(C)C)NC(=O)CCC(=O)O)nn1)NC(=O)CN1CCN(CC(=O)O)CCN(CC(=O)O)CCN(CC(=O)O)CC1)C(=O)N[C@H](C(=O)N[C@@H](CC(C)C)C(=O)O)C(C)(C)C", "values": [
      {"measurement": "K", "setting": "[16]", "result": 37, "unit": "µM"}
    ]}
  ]
}
